Where two headings read alike, the source gives them in different places.
Legend:
[1] = human; for share of the total TTBP-TAZ metabolite concentrations: 2 h
TNFα = assay: Hepatic mRNA expression; format: in vivo, Sprague-Dawley rat; conditions: rat liver; 250 mg/kg bw/day by gavage, 7 days; vs control
Procedure, shortened: (§1)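 Male Sprague-Dawley rats (4 weeks old, 7-day quarantine) were randomised to a corn-oil control or test compound at 250 mg/kg bw/day in corn oil by oral gavage for 7 days, n = 5 per group. Liver was taken at sacrifice. mRNA was measured by quantitative real-time PCR, normalised to β2 microglobulin (B2m), with relative expression by 2−ΔΔCt. Mean ± SE reported; significance at p 0.05.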

PPARδ = assay: Hepatic mRNA expression; format: in vivo, Sprague-Dawley rat; conditions: rat liver; 250 mg/kg bw/day by gavage, 7 days; vs control
Procedure, shortened: as §1

PPARγ = assay: Hepatic mRNA expression; format: in vivo, Sprague-Dawley rat; conditions: rat liver; 250 mg/kg bw/day by gavage, 7 days; vs control
Procedure, shortened: as §1

IL-6 = assay: Hepatic mRNA expression; format: in vivo, Sprague-Dawley rat; conditions: rat liver; 250 mg/kg bw/day by gavage, 7 days; vs control
Procedure, shortened: as §1

HOMX1 = assay: Hepatic mRNA expression; format: in vivo, Sprague-Dawley rat; conditions: rat liver; 250 mg/kg bw/day by gavage, 7 days; vs control
Procedure, shortened: as §1

VEGF = assay: Hepatic mRNA expression; format: in vivo, Sprague-Dawley rat; conditions: rat liver; 250 mg/kg bw/day by gavage, 7 days; vs control
Procedure, shortened: as §1

RXRγ = assay: Hepatic mRNA expression; format: in vivo, Sprague-Dawley rat; conditions: rat liver; 250 mg/kg bw/day by gavage, 7 days; vs control
Procedure, shortened: as §1

RXRβ = assay: Hepatic mRNA expression; format: in vivo, Sprague-Dawley rat; conditions: rat liver; 250 mg/kg bw/day by gavage, 7 days; vs control
Procedure, shortened: as §1

PLIN = assay: Hepatic mRNA expression; format: in vivo, Sprague-Dawley rat; conditions: rat liver; 250 mg/kg bw/day by gavage, 7 days; vs control
TSH = assay: Hepatic mRNA expression; format: in vivo, Sprague-Dawley rat; conditions: rat liver; 250 mg/kg bw/day by gavage, 7 days; vs control
Procedure, shortened: as §1

LPL = assay: Hepatic mRNA expression; format: in vivo, Sprague-Dawley rat; conditions: rat liver; 250 mg/kg bw/day by gavage, 7 days; vs control
Procedure, shortened: as §1

HIF1α = assay: Hepatic mRNA expression; format: in vivo, Sprague-Dawley rat; conditions: rat liver; 250 mg/kg bw/day by gavage, 7 days; vs control
Procedure, shortened: as §1

ANGPTL4 = assay: Hepatic mRNA expression; format: in vivo, Sprague-Dawley rat; conditions: rat liver; 250 mg/kg bw/day by gavage, 7 days; vs control
Procedure, shortened: as §1

LXR = assay: Hepatic mRNA expression; format: in vivo, Sprague-Dawley rat; conditions: rat liver; 250 mg/kg bw/day by gavage, 7 days; vs control
Procedure, shortened: as §1

INFγ = assay: Hepatic mRNA expression; format: in vivo, Sprague-Dawley rat; conditions: rat liver; 250 mg/kg bw/day by gavage, 7 days; vs control
Procedure, shortened: as §1

PXR = assay: Hepatic mRNA expression; format: in vivo, Sprague-Dawley rat
THRβ = assay: Hepatic mRNA expression; format: in vivo, Sprague-Dawley rat; conditions: rat liver; 250 mg/kg bw/day by gavage, 7 days; vs control
Procedure, shortened: as §1

SOD1 = assay: Hepatic mRNA expression; format: in vivo, Sprague-Dawley rat; conditions: rat liver; 250 mg/kg bw/day by gavage, 7 days; vs control
Procedure, shortened: as §1

[2] = Relative body, liver and thyroid weights of exposed rats; format: in vivo, Sprague-Dawley rat; conditions: 250 mg/kg bw/day by gavage, 7 days, vs control (Table S2)
[3] = In vitro microsomal incubation, human liver microsomes; conditions: for share of the total TTBP-TAZ metabolite concentrations: metabolite formed from TTBP-TAZ in liver microsome incubations, target screening; for formation of 2,4,6-TBP as a result of biotransformation: human liver microsomes
RXRα = assay: Hepatic mRNA expression; format: in vivo, Sprague-Dawley rat; conditions: rat liver; 250 mg/kg bw/day by gavage, 7 days; vs control
Procedure, shortened: as §1

CAT = assay: Hepatic mRNA expression; format: in vivo, Sprague-Dawley rat; conditions: rat liver; 250 mg/kg bw/day by gavage, 7 days; vs control
Procedure, shortened: as §1

[4] = In vitro microsomal incubation, rat liver microsomes; conditions: for formation of 2,4,6-TBP as a result of biotransformation: rat liver microsomes
[5] = animal studies; ref Mörck et al., 2003; cited from earlier work
AhR = assay: Hepatic mRNA expression; format: in vivo, Sprague-Dawley rat; conditions: rat liver; 250 mg/kg bw/day by gavage, 7 days; vs control
Procedure, shortened: as §1

MYC = assay: Hepatic mRNA expression; format: in vivo, Sprague-Dawley rat; conditions: rat liver; 250 mg/kg bw/day by gavage, 7 days; compared to the 2,4,6 TBP exposure group
[6] = rat
TG = assay: Hepatic mRNA expression; format: in vivo, Sprague-Dawley rat; conditions: rat liver; 250 mg/kg bw/day by gavage, 7 days; vs control
Procedure, shortened: as §1

AOX1 = assay: Hepatic mRNA expression; format: in vivo, Sprague-Dawley rat; conditions: rat liver; 250 mg/kg bw/day by gavage, 7 days; vs control
Procedure, shortened: as §1

[7] = Occurrence of TTBP-TAZ and 2,4,6-TBP in blood and liver of orally exposed rats; design: species or system Sprague-Dawley rat; conditions: in vivo, 250 mg/kg/day

COc1c(Br)cc(Br)cc1Br [2,4,6-TBA, 2,4,6-tribromoanisole]
share of the total TTBP-TAZ metabolite concentrations ([1]; pH 7.4): 0.02%

Oc1c(Br)cc(Br)cc1Br [2,4,6-TBP, 2,4,6-Tribromophenol]
TNFα mRNA expression (TNFα): significantly decreased | PPARδ mRNA expression (PPARδ): significantly downregulated | PPARγ mRNA expression (PPARγ): significantly downregulated | IL-6 mRNA expression (IL-6): significantly decreased | HOMX1 mRNA expression (HOMX1): significantly inhibited | VEGF mRNA expression (VEGF): significantly inhibited | RXRγ mRNA expression (RXRγ): significantly downregulated | RXRβ mRNA expression (RXRβ): significantly downregulated | PLIN mRNA expression, fold change (PLIN): 2.4 fold | TSH mRNA expression (TSH): significantly induced | LPL mRNA expression (LPL): significantly inhibited | HIF1α mRNA expression (HIF1α): significantly inhibited | ANGPTL4 mRNA expression (ANGPTL4): significantly inhibited | LXR mRNA expression (LXR): significantly downregulated | INFγ mRNA expression (INFγ): significantly decreased | PXR mRNA expression (PXR; rat liver, 250 mg/kg bw/day by gavage, 7 days, vs control): significantly downregulated | THRβ mRNA expression (THRβ): significantly inhibited | SOD1 mRNA expression (SOD1): significantly inhibited | relative body, liver, and thyroid weights [2]: No significant difference | share of the total TTBP-TAZ metabolite concentrations [3]: 87% | concentration ratio of 2,4,6-TBP to 2,4,5-TBP ([3]; metabolites of TTBP-TAZ incubation): 6.9 | RXRα mRNA expression (RXRα): significantly downregulated | CAT mRNA expression (CAT): significantly inhibited

Brc1c(Br)c(Br)c(CCc2c(Br)c(Br)c(Br)c(Br)c2Br)c(Br)c1Br [DBDPE, decabromodiphenyl ethane]
formation of 2,4,6-TBP as a result of biotransformation [4]: not formed | excreted in feces [5]: 90% | formation of 2,4,6-TBP as a result of biotransformation [3]: not formed

Oc1cc(Br)c(Br)cc1Br [2,4,5-TBP, 2,4,5-Tribromophenol]
share of the total TTBP-TAZ metabolite concentrations ([1]; pH 7.4): 12.6%

Oc1ccc(Br)cc1Br [2,4-DBP, 2,4-dibromophenol]
share of the total TTBP-TAZ metabolite concentrations [3]: 0.19%

Brc1cc(Br)c(Oc2nc(Oc3c(Br)cc(Br)cc3Br)nc(Oc3c(Br)cc(Br)cc3Br)n2)c(Br)c1 [TTBP-TAZ, 2,4,6-tris-(2,4,6-tribromophenoxy)-1,3,5-triazine]
AhR mRNA expression, fold change compared to control (AhR): 18 fold | TNFα mRNA expression (TNFα): significantly reduced | In vitro intrinsic clearance rate (CLint), depletion ([1]; microsomes): 10.3 µL/min/mg | 2,4,6-TBP formation rate ([1]; pH 7.4): 22.3 µL/min/mg | MYC mRNA expression (MYC): significantly induced | half-life ([4]; Sprague-Dawley, rat, liver microsomes, pH 7.4): 2.2 h | 2,4,6-TBP formation rate ([6]; Sprague-Dawley, pH 7.4): 12.8 µL/min/mg | In vitro intrinsic clearance rate (CLint), depletion ([6]; microsomes): 5.33 µL/min/mg | TG mRNA expression (TG): inhibition | AOX1 mRNA expression (AOX1): significantly inhibited | HOMX1 mRNA expression (HOMX1): significantly inhibited | VEGF mRNA expression (VEGF): significantly inhibited | RXRγ mRNA expression (RXRγ): downregulated significantly | RXRβ mRNA expression (RXRβ): downregulated significantly | PLIN mRNA expression, fold change (PLIN): 28 fold | TSH mRNA expression (TSH): significantly induced | LPL mRNA expression (LPL): significantly inhibited | HIF1α mRNA expression (HIF1α): significantly inhibited | ANGPTL4 mRNA expression (ANGPTL4): significantly inhibited | INFγ mRNA expression (INFγ): significantly reduced | PXR mRNA expression (PXR; rat, in vivo, 250 mg/kg/day): downregulated significantly | SOD1 mRNA expression (SOD1): significantly inhibited | half-life ([3]; human, liver microsomes, pH 7.4): 1.1 h | concentration of 2,4,6-TBP in rat blood ([7]; male, Sprague-Dawley, 7 days): 50 ± 14 μg/g lipid weight (lw) | concentration of 2,4,6-TBP in rat liver ([7]; male, Sprague-Dawley, 7 days): 270 ± 110 μg/g lipid weight (lw) | TTBP-TAZ detected in blood samples ([7]; rat): no TTBP-TAZ was detected | TTBP-TAZ detected in liver samples ([7]; rat): no TTBP-TAZ was detected | RXRα mRNA expression (RXRα): downregulated significantly | CAT mRNA expression (CAT): significantly inhibited

CC(C)(c1cc(Br)c(O)c(Br)c1)c1cc(Br)c(O)c(Br)c1 [TBBPA, tetrabromobisphenol A]
formation of 2,4,6-TBP as a result of biotransformation [4]: not formed | formation of 2,4,6-TBP as a result of biotransformation [3]: not formed

Source: paper PMC8688301 (Environment international, 2021)
